Compound activity (PubChem BioAssay)
The list is not random: actives were taken first. Their share in the collection is about 2.3%.
TRPC4 PAM = allosteric potentiators of mouse TRPC4 channel | HEK293 TRPC4beta/mu-opioid, DAMGO EC20, Fluo-4 Ca2+ flux; active compounds read high | B-score at 10 µM | 0.42% of 310,000 active;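 active means B-score of calcium response area above 5 SD of library B-scores, with initial fluorescence ratio within 5 SD of library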;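 further: B-score of integrated fluorescence ratio over time as area under calcium response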
TRPC6 activator = activates the mouse TRPC6 cation channel; B-score at 10 µM; HEK293-TRPC6 membrane potential dye fluorescence; active compounds read high; Q61143; 0.13% of 310,000 active;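 active means B-score of the integrated fluorescence ratio above library mean plus 3 SD, and starting fluorescence ratio within library mean plus 5 SD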;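 further: higher score means more depolarization so channel activation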
Target sequence (Q61143 whole entry, looked up): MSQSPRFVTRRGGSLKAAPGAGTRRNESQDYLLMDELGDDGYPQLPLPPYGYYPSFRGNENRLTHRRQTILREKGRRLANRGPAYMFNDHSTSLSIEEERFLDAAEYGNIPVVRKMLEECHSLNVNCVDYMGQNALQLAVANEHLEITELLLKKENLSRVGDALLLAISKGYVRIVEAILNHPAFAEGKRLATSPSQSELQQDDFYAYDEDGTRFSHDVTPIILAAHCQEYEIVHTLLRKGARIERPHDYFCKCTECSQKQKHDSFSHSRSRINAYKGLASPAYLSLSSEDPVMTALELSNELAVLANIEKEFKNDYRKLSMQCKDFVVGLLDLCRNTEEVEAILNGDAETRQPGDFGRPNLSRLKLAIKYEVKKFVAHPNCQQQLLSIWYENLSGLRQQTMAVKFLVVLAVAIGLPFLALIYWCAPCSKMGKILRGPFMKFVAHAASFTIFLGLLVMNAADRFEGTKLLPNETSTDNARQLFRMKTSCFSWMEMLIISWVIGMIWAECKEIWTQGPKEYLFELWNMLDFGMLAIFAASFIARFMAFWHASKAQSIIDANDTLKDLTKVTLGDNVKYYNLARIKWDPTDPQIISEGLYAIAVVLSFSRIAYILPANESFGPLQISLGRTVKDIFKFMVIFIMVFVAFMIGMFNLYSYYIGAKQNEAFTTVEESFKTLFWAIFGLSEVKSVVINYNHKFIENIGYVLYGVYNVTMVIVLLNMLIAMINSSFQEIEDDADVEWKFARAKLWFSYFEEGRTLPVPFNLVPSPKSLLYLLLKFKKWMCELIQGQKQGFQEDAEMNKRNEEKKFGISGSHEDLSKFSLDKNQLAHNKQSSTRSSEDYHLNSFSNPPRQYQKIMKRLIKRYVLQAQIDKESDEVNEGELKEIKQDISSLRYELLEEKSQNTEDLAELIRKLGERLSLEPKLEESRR
TRPC6 inhibitor = mouse TRPC6 channel inhibition. B-score at 10 µM. 1.1% of 310,000 active. HEK293-TRPC6, membrane potential dye, ACh-evoked depolarization; active compounds read low;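 active means B-score under library mean minus 3 SD, initial fluorescence not abnormally high, positive integrated signal ratio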;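 further: B-score derived from integrated fluorescence ratio over the kinetic read; more negative B-score means stronger inhibition of depolarization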
TRPC4 act = activators of mouse TRPC4 channel | 0.49% of 310,000 active | HEK293 TRPC4beta/mu-opioid, Fluo4 calcium fluorescence; active compounds read high | Q9QUQ5 | B-score at 10 µM;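 active means B-score above 5 SD of library B-scores, and initial fluorescence ratio not above library mean plus 5 SD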;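 further: positive B-score marks a calcium rise read as TRPC4 activation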
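system = HEK293 cells stably co-expressing mouse TRPC4beta and mu-opioid receptor | schedule = Fluo4 dye loading 45 min at room temperature, 110 s recording | measure = B-scored integrated calcium fluorescence ratio | signal = Fluo4 calcium-sensitive dye fluorescence, kinetic, 1 Hz baseline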
TRPC4 block = TRPC4 (mouse) channel inhibition. HEK293 TRPC4beta/mu-opioid, DAMGO-evoked Fluo4 calcium flux; active compounds read low. AID 2247. B-score at 10 µM. Q9QUQ5. 0.39% of 300,000 active;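 active means B-score over 3 SD under the library average, no early fluorescence shift, positive overall ratio signal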
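Test system – stable TRPC4beta/mu-opioid receptor HEK293 cells · Probe or stimulus – DAMGO, a submaximal dose followed by a maximal one · Dosing – one concentration per compound · Signal – Fluo4 calcium fluorescence by kinetic imaging, 5 s 1 Hz baseline · Evaluation – per-well B score of integrated baseline-normalized Fluo4 ratio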
TRPC4 sel inh 2 = second selectivity test of TRPC6 inhibitors: effect on mouse TRPC4 | shares compounds with TRPC6 inhibitor | HEK293 TRPC4/MOR, membrane potential dye fluorescence; channel activated by saturating DAMGO dose | inhibition, % at 10 µM | 42% of 920 active | AID 2776;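 active means compounds whose fluorescence signal differed from control wells by over 3 SD, either direction, in both duplicate plates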
TRPC4 spec = mouse TRPC4 off-target activity of TRPC6 inhibitors. activity change, negative = inhibition, % at 10 µM. HEK293 TRPC4/mu-opioid, membrane potential fluorescence. 61% of 920 active. shares compounds with TRPC6 inhibitor. AID 2777;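 active means rise or fall in signal beyond 3 SD of buffer-only wells in both replicate plates, either sign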;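 further: integrated kinetic ratio of fluorescence range over baseline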
HEK293 MPD ctr 2-1 = parental HEK293 nonspecific activity of TRPC6 inhibitors, second screen. parental HEK293 membrane potential dye fluorescence; maximal acetylcholine challenge after compound addition. signal change vs control, % at 10 µM. shares compounds with TRPC6 inhibitor. 31% of 920 active;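 active means membrane potential signal moving either way by over 3 SD of the maximum-effect control, in both duplicate plates, meaning non-specific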
HEK293 MPD ctr-1 = parental HEK293 nonspecific activity of TRPC6 inhibitors | shares compounds with TRPC6 inhibitor | parental HEK293 membrane potential dye fluorescence | membrane potential signal change, % at 10 µM | 60% of 920 active | AID 2780;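 active means membrane potential signal shifting up or down by more than 3 SD of buffer-only wells, on both duplicate plates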
HEK293 MPD ctr-2 = checks TRPC6 modulator effects in parental HEK293 cells; shares compounds with TRPC6 inhibitor; membrane potential dye fluorescence; membrane potential signal change, % at 10 µM; 51% of 2,400 active; AID 488924;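 active means membrane potential signal moves up or down beyond 5 SD from buffer-only wells, on both duplicate plates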
HEK293 MPD ctr 2-2 = parental HEK293 nonspecific activity of TRPC6 modulators, second screen | 14% of 2,400 active | shares compounds with TRPC6 inhibitor | inhibition, % at 10 µM | AID 488926 | membrane potential dye fluorescence; after compound, maximal acetylcholine stimulation;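 active means membrane potential signal drops by more than 5 SD from the mean control signal, in both duplicate plates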;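 further: plate controls were acetylcholine ECmax control wells for no effect and buffer only wells for full effect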
TRPC4/MOR mod = tests whether TRPC6 modulators also affect mouse TRPC4 | shares compounds with TRPC6 inhibitor | HEK293 TRPC4/mu-opioid, membrane potential fluorescence | percent change from control (negative = decrease, positive = increase), % at 10 µM | 69% of 2,400 active | AID 488927;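 active means membrane potential signal moved up or down beyond 5 SD of buffer control wells, in both duplicate plates, actives on both sides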;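 further: plate controls were assay buffer wells for no effect and DAMGO maximal-effect wells for full effect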
TRPC4/MOR inh 2 = mouse TRPC4 off-target activity of TRPC6 modulators, second screen. shares compounds with TRPC6 inhibitor. 55% of 2,400 active. HEK293 TRPC4/mu-opioid, membrane potential dye fluorescence; stimulated with maximal-effect DAMGO. inhibition, % at 10 µM;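 active means drop in membrane potential signal beyond 5 SD of the control wells in both duplicate plates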;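 further: TRPC4 counter screen for TRPC6 hits run under conditions tuned for TRPC6 not TRPC4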
TRPC6 block conf = confirmation of mouse TRPC6 inhibitors | shares compounds with TRPC6 inhibitor | HEK293-TRPC6, membrane potential dye, ACh-evoked depolarization | inhibition, % at 10 µM | 43% of 3,300 active;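 active means fluorescence ratio falls more than 5 SD below the full-stimulation control mean, in both duplicate runs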;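 further: integrated fluorescence ratio of peak minus minimum over baseline after agonist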
TRPC6 act conf = mouse TRPC6 activator confirmation | shares compounds with TRPC6 inhibitor | HEK293-TRPC6 membrane potential dye fluorescence, FDSS | activation, % at 10 µM | 11% of 2,800 active;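 active means ratio signal rise beyond 5 SD above unstimulated control wells' mean, seen in both duplicate runs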;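 further: plate controls were buffer EC0 wells for no effect and acetylcholine ECmax response for full effect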
An asterisk follows results filed as active; i = inactive; / = not tested or not shown; + = active, no number.

SMILES | TRPC4 PAM | TRPC6 activator | TRPC6 inhibitor | TRPC4 act | TRPC4 block | HEK293 MPD ctr-2 | HEK293 MPD ctr 2-2 | TRPC4/MOR mod | TRPC4/MOR inh 2 | TRPC6 block conf | TRPC6 act conf | others
COC(=O)CSc1nc2cc(OC)ccc2n1C | i | i | i | i | i | / | / | / | / | / | /
Cc1cc(N)c2cc(NC(=O)/C=C/c3ccccc3Cl)ccc2n1 | i | i | -5.5* | i | i | i | i | i | i | i | i
Cc1cc(C)nc(SCC(=O)Nc2nonc2N)n1 | i | i | i | i | i | / | / | / | / | / | /
Cc1cc(N2CCCC2)nc2ccc(NC(=S)NCCCOC(C)C)cc12 | i | i | -7.1* | i | i | -126%* | i | -22%* | 46%* | 42%* | i
COC(=O)c1cn(Cc2cc(OC)ccc2OC)cc(F)c1=O | i | i | -5.3* | i | i | i | i | i | i | i | i
CC(/C=N/NC(=O)c1ccc(Cn2cc([N+](=O)[O-])cn2)o1)=C\c1ccccc1 | i | i | i | i | i | / | / | / | / | / | /
Cc1ccc(NC(=O)CSCC(=O)Nc2ccc(N3CCOCC3)c(Cl)c2)cc1 | i | i | -5.7* | i | i | i | i | i | i | i | i
Cc1c(CCOC(=O)C23CC4CC(CC(C4)C2)C3)sc[n+]1Cc1ccccc1 | i | i | -7.5* | i | i | / | / | / | / | 88%* | i | TRPC4 sel inh 2=i;TRPC4 spec=i;HEK293 MPD ctr 2-1=-9.5%*;HEK293 MPD ctr-1=i
CN1CCN(c2nc(-c3cccc([N+](=O)[O-])c3)nc3ccccc23)CC1 | i | i | -6.1* | i | i | -206%* | i | -43%* | 63%* | 54%* | i
CSc1ccc(C(=O)NC2CCSc3ccccc32)cc1 (stereo unspecified) | i | i | i | i | i | / | / | / | / | / | /
Cc1ccc(C(=O)OCCc2sc[n+](Cc3ccccc3)c2C)cc1 | i | i | -9.4* | i | i | / | / | / | / | 80%* | i | TRPC4 sel inh 2=i;TRPC4 spec=-12%*;HEK293 MPD ctr 2-1=31%*;HEK293 MPD ctr-1=-170%*
CN(C)CCCN(C(=O)c1ccco1)c1nc2c(F)cccc2s1 | i | i | -9.8* | i | i | / | / | / | / | 107%* | i | TRPC4 sel inh 2=18%*;TRPC4 spec=-32%*;HEK293 MPD ctr 2-1=26%*;HEK293 MPD ctr-1=-300%*
CCOC(=O)C1=C(COC(=O)/C=C/c2ccco2)NC(=O)NC1C (stereo unspecified) | i | i | i | i | i | / | / | / | / | / | /
CC1=C(C)CC2(SC1)C(=O)N(c1ccccc1)N=C2N (stereo unspecified) | i | i | i | i | i | / | / | / | / | / | /
O=[N+]([O-])c1ccc(-[n+]2nc(-c3ccccc3)nn2-c2ccccc2)cc1 | i | i | i | i | i | / | / | / | / | / | /
CCCn1ncc(CN2CCC(CO)(CC3CCCCO3)CC2)c1C (stereo unspecified) | i | i | i | i | i | / | / | / | / | / | /
Cc1ccc(SC(=O)c2c([N+](=O)[O-])c(C)nn2C)cc1 | i | i | -7.2* | i | i | / | / | / | / | 76%* | i | TRPC4 sel inh 2=i;TRPC4 spec=i;HEK293 MPD ctr 2-1=-5.5%*;HEK293 MPD ctr-1=i
CCN1CCN(c2nn3c(=O)c4ccccc4nc3c3ccccc23)CC1 | i | i | -5.3* | i | i | i | i | i | 52%* | 42%* | i
COc1cccc(CN2CC(C(=O)NCCCn3ccnc3C)CCC2=O)c1 (stereo unspecified) | i | i | i | i | i | / | / | / | / | / | /
CCCc1cc(NCCCN(C)C)n2c(nc3ccccc32)c1C#N | i | i | -6.8* | i | i | / | / | / | / | 63%* | i | TRPC4 sel inh 2=62%*;TRPC4 spec=-36%*;HEK293 MPD ctr 2-1=42%*;HEK293 MPD ctr-1=-454%*
CCOc1ccc(/C(O)=C2\C(=O)C(=O)N(CCOCCO)C2c2ccccc2OC)cc1 (stereo unspecified) | i | i | i | i | i | / | / | / | / | / | /
CCOC(=O)C1(CCOc2ccccc2)CCN(Cc2cccc(OC)c2)CC1 | i | i | i | i | i | / | / | / | / | / | /
CC(C)(C)C(=O)/C=c1\s/c(=C\c2ccc(-c3ccc([N+](=O)[O-])cc3)o2)c(=O)n1CC(=O)NC(N)=O | 21* | 57* | i | 62* | i | + | i | 348%* | i | i | 418%*
CCOC(=O)N1CCN(C(=O)c2ccc(NC(=O)c3ccc(C)cc3)cc2)CC1 | i | i | i | i | i | / | / | / | / | / | /
Cc1cncn1CCc1nc2c3ccccc3nc(SCC(=O)Nc3cccc(Cl)c3)n2n1 | i | i | i | i | i | / | / | / | / | / | /
CCOC(=O)C1=C(C)NC(C)=C(C(=O)OCC)C1c1sccc1C | i | i | -5.4* | i | i | i | i | i | 40%* | i | i
Cc1cccc(-c2nc(CN3CCCC(C(=O)NC4CCC(C)CC4)C3)c(C)o2)c1 (stereo unspecified) | i | i | -6.5* | i | i | 182%* | i | 33%* | 46%* | i | /
CCCCCCC(=O)N1CCC(c2nc3c(nnn3Cc3ccccc3Cl)c(=O)[nH]2)CC1 | i | 14* | -11* | i | i | 131%* | i | 22%* | i | 74%* | 127%*
O=C1c2ccccc2C(=O)c2c(Nc3ccc(CCO)cc3)ccc(O)c21 | i | i | -5.2* | i | i | i | i | -9.0%* | 42%* | i | i
